Reference: publication PMC6099358 (Diabetes, Obesity & Metabolism, 2018)

Assays:
[1] = system: Japanese participants with T1DM; test: Adverse events and hypoglycaemic episodes during 4-week double-blind treatment; assay type: in vivo, human; conditions: 4 weeks
Method in brief: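 In a double-blind, 4-week study, participants took test compound 2.5, 10 or 25 mg or placebo orally once daily. Adverse events were coded in MedDRA 19.1. Hypoglycaemic events were based on scheduled blood glucose tests and/or CGM. Special-interest events included genital and urinary infections and volume depletion. Severe hypoglycaemia and DKA were adjudicated externally. Results were summarised descriptively in all treated participants.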

[2] = system: Japanese participants with T1DM; test: 24-hour urinary glucose excretion; assay type: in vivo, human; conditions: for placebo-corrected adjusted mean (95% CI) change from baseline in 24-hour UGE: Day 7
Method in brief: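 Japanese adults with T1DM on multiple daily insulin injections, after a 2-week placebo run-in, were randomized 1:1:1:1 to oral test compound 2.5, 10 or 25 mg or placebo once each morning for 4 weeks. All urine was collected over 24 h at baseline and Days 1, 7 and 28. Day-7 change was analysed by ANCOVA (baseline covariate) with LOCF.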

[3] = system: Japanese participants with T1DM; test: Ketogenesis markers; assay type: in vivo, human; conditions: after 4 weeks of treatment
Method in brief: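 Serum β-hydroxybutyrate was sampled on Days −1, 1, 7 and 8 and measured by a contract laboratory. The change from baseline in AUC0–24h was calculated on Day 7. Day-28 levels were measured among the laboratory safety parameters and summarised descriptively.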

[4] = system: participants with T2DM with established cardiovascular disease; conditions: cited from earlier work
[5] = system: Japanese participants with T2DM; conditions: 10 mg, Day 28, Japanese T2DM; cited from earlier work
Body weight = assay type: in vivo, human; conditions: Day 28
Method in brief: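 T1DM participants on multiple daily insulin injections took oral test compound or placebo once daily for 4 weeks. Body weight was measured on Day 28. Change from baseline was analysed by ANCOVA, with treatment as a fixed effect and baseline as a linear covariate.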

[6] = system: Japanese participants with T1DM; test: Laboratory safety parameters; assay type: in vivo, human; conditions: empagliflozin groups, Day 28
Method in brief: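 Blood and urine were collected on Days 1, 7 and 28 of once-daily oral dosing with test compound or placebo. They were measured centrally and summarised descriptively in the treated set.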

[7] = Pharmacokinetics of empagliflozin in plasma; assay type: in vivo, human
Method in brief: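 Blood and urine were sampled on Days 1 and 28 of 4-week once-daily oral dosing (2.5, 10, 25 mg). Concentrations were measured by validated LC-MS/MS. Steady state was judged from troughs on Days 2, 7, 14, 21, 27, 28 and 29. Cmax, AUC and t1/2,ss were derived non-compartmentally. Timepoint statistics required ≥2/3 of values within the validated range.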

[8] = system: Japanese participants with T1DM; test: Weekly recorded insulin dose; assay type: in vivo, human; conditions: for recorded insulin dose adjusted mean difference vs placebo (95% CI): Week 4; for % of adjusted mean change from baseline in recorded insulin dose (reduction from baseline): within Week 4
Method in brief: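 Participants recorded basal and bolus insulin doses in a diary. Weekly totals were compiled during 4 weeks of once-daily oral test compound or placebo. At randomization, HbA1c 7.5–<8% prompted a 10% cut in daily insulin; otherwise dosing was at investigator discretion. Changes were analysed by ANCOVA with baseline covariate.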

[9] = system: Japanese participants with T1DM; test: Continuous glucose monitoring; assay type: in vivo, human; conditions: within Week 4, CGM
Method in brief: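 A blinded professional CGM device was worn from Day −6 to Day 28 during once-daily oral test compound or placebo. Glucose exposure was taken as mean daily glucose AUC. Variability was taken as glucose interquartile range, plus % time at ≤70, >70 to ≤180 and >180 mg/dL. Week-4 changes from baseline are adjusted means.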

[10] = system: Japanese participants with T1DM; test: HbA1c and fasting plasma glucose; assay type: in vivo, human; conditions: Day 28
Method in brief: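 During 4 weeks of once-daily oral test compound or placebo, blood was drawn for HbA1c on Days 1 and 28. FPG was sampled on Days −1, 1, 2, 7, 8, 14, 21, 28 and 29. Samples were assayed at a central laboratory. Changes from baseline were analysed by ANCOVA (treatment fixed, baseline covariate).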

OC[C@H]1O[C@@H](c2ccc(Cl)c(Cc3ccc(O[C@H]4CCOC4)cc3)c2)[C@H](O)[C@@H](O)[C@@H]1O [empagliflozin]
Asymptomatic hypoglycaemia with PG ≤70 mg/dL, rate ([1]; 2.5 mg): 5.1 episodes per 30 days per participant
Asymptomatic hypoglycaemia with PG ≤70 mg/dL, total number of episodes ([1]; 2.5 mg): 62 episodes
Death ([1]; 2.5 mg): 0 (0) % (n) of participants
Decreased renal function ([1]; 2.5 mg): 0 (0) % (n) of participants
Events consistent with UTI ([1]; 2.5 mg): 0 (0) % (n) of participants
Events consistent with genital infection ([1]; 2.5 mg): 7.7 (1) % (n) of participants
Events consistent with volume depletion ([1]; 2.5 mg): 0 (0) % (n) of participants
Hepatic injury ([1]; 2.5 mg): 0 (0) % (n) of participants
Hypoglycaemia (AE) ([1]; 2.5 mg): 92.3 (12) % (n) of participants
Hypoglycaemia requiring assistance, rate ([1]; 2.5 mg): 0 (0) episodes per 30 days per participant
Hypoglycaemia requiring assistance, total number of episodes ([1]; 2.5 mg): 0 (0) episodes
Ketoacidosis ([1]; 2.5 mg): 0 (0) % (n) of participants
Symptomatic hypoglycaemia with PG <54 mg/dL, rate ([1]; 2.5 mg): 1.5 episodes per 30 days per participant
Symptomatic hypoglycaemia with PG <54 mg/dL, total number of episodes ([1]; 2.5 mg): 18 episodes
Symptomatic hypoglycaemia with PG ≥54 and ≤70 mg/dL, rate ([1]; 2.5 mg): 1.8 episodes per 30 days per participant
Symptomatic hypoglycaemia with PG ≥54 and ≤70 mg/dL, total number of episodes ([1]; 2.5 mg): 22 episodes
participants with genital infection (vulvovaginal candidiasis of mild intensity) ([1]; 2.5 mg): 1 participants
≥1 AE ([1]; 2.5 mg): 92.3 (12) % (n) of participants
≥1 AE leading to discontinuation ([1]; 2.5 mg): 0 (0) % (n) of participants
≥1 Drug-related AE ([1]; 2.5 mg): 84.6 (11) % (n) of participants
≥1 Serious AE ([1]; 2.5 mg): 0 (0) % (n) of participants
≥1 Severe AE ([1]; 2.5 mg): 0 (0) % (n) of participants
Asymptomatic hypoglycaemia with PG ≤70 mg/dL, rate ([1]; 10 mg): 6.7 episodes per 30 days per participant
Asymptomatic hypoglycaemia with PG ≤70 mg/dL, total number of episodes ([1]; 10 mg): 78 episodes
Death ([1]; 10 mg): 0 (0) % (n) of participants
Decreased renal function ([1]; 10 mg): 0 (0) % (n) of participants
Events consistent with UTI ([1]; 10 mg): 0 (0) % (n) of participants
Events consistent with genital infection ([1]; 10 mg): 0 (0) % (n) of participants
Events consistent with volume depletion ([1]; 10 mg): 0 (0) % (n) of participants
Hepatic injury ([1]; 10 mg): 0 (0) % (n) of participants
Hypoglycaemia (AE) ([1]; 10 mg): 100 (12) % (n) of participants
Hypoglycaemia requiring assistance, rate ([1]; 10 mg): 0 (0) episodes per 30 days per participant
Hypoglycaemia requiring assistance, total number of episodes ([1]; 10 mg): 0 (0) episodes
Ketoacidosis ([1]; 10 mg): 0 (0) % (n) of participants
Symptomatic hypoglycaemia with PG <54 mg/dL, rate ([1]; 10 mg): 2.7 episodes per 30 days per participant
Symptomatic hypoglycaemia with PG <54 mg/dL, total number of episodes ([1]; 10 mg): 31 episodes
Symptomatic hypoglycaemia with PG ≥54 and ≤70 mg/dL, rate ([1]; 10 mg): 3.9 episodes per 30 days per participant
Symptomatic hypoglycaemia with PG ≥54 and ≤70 mg/dL, total number of episodes ([1]; 10 mg): 45 episodes
≥1 AE ([1]; 10 mg): 100 (12) % (n) of participants
≥1 AE leading to discontinuation ([1]; 10 mg): 0 (0) % (n) of participants
≥1 Drug-related AE ([1]; 10 mg): 100 (12) % (n) of participants
≥1 Serious AE ([1]; 10 mg): 0 (0) % (n) of participants
≥1 Severe AE ([1]; 10 mg): 0 (0) % (n) of participants
Asymptomatic hypoglycaemia with PG ≤70 mg/dL, total number of episodes ([1]; 25 mg): 140 episodes
Death ([1]; 25 mg): 0 (0) % (n) of participants
Decreased renal function ([1]; 25 mg): 0 (0) % (n) of participants
Events consistent with UTI ([1]; 25 mg): 0 (0) % (n) of participants
Events consistent with genital infection ([1]; 25 mg): 8.3 (1) % (n) of participants
Events consistent with volume depletion ([1]; 25 mg): 0 (0) % (n) of participants
Hepatic injury ([1]; 25 mg): 0 (0) % (n) of participants
Hypoglycaemia (AE) ([1]; 25 mg): 100 (12) % (n) of participants
Hypoglycaemia requiring assistance, rate ([1]; 25 mg): 0 (0) episodes per 30 days per participant
Hypoglycaemia requiring assistance, total number of episodes ([1]; 25 mg): 0 (0) episodes
Ketoacidosis ([1]; 25 mg): 0 (0) % (n) of participants
Symptomatic hypoglycaemia with PG <54 mg/dL, rate ([1]; 25 mg): 1.8 episodes per 30 days per participant
Symptomatic hypoglycaemia with PG <54 mg/dL, total number of episodes ([1]; 25 mg): 21 episodes
Symptomatic hypoglycaemia with PG ≥54 and ≤70 mg/dL, rate ([1]; 25 mg): 1.0 episodes per 30 days per participant
Symptomatic hypoglycaemia with PG ≥54 and ≤70 mg/dL, total number of episodes ([1]; 25 mg): 12 episodes
participants with genital infection (vulvovaginal candidiasis of mild intensity) ([1]; 25 mg): 1 participants
≥1 AE ([1]; 25 mg): 100 (12) % (n) of participants
≥1 AE leading to discontinuation ([1]; 25 mg): 0 (0) % (n) of participants
≥1 Drug-related AE ([1]; 25 mg): 91.7 (11) % (n) of participants
≥1 Serious AE ([1]; 25 mg): 0 (0) % (n) of participants
≥1 Severe AE ([1]; 25 mg): 0 (0) % (n) of participants
DKA events (investigator-reported or adjudicated) ([1]; all doses): No events meeting the criteria for DKA were reported
tolerability ([1]; all three doses (2.5, 10, 25 mg)): generally well tolerated
placebo-corrected adjusted mean (95% CI) change from baseline in 24-hour UGE ([2]; 2.5 mg once daily): 65.10 [43.29, 86.90] g/24 h
adjusted effect on UGE ([2]; 2.5 mg, Day 28, Japanese T1DM): 91.0 g/24 h
placebo-corrected adjusted mean (95% CI) change from baseline in 24-hour UGE ([2]; 10 mg once daily): 81.19 [58.80, 103.58] g/24 h
placebo-corrected adjusted mean (95% CI) change from baseline in 24-hour UGE ([2]; 25 mg once daily): 98.11 [75.91, 120.31] g/24 h
highest individual serum BHB level [3]: approximately 0.8 mmol/L
mean serum BHB levels ([3]; all doses): < 0.5 mmol/L
reduction of incident or worsening nephropathy [4]: 39%
reduction of risk of cardiovascular death [4]: 38%
adjusted effect on UGE [5]: 80.9 g/24 h
body weight adjusted mean difference vs placebo (95% CI) (Body weight; 2.5 mg): -1.37 kg
body weight adjusted mean difference vs placebo (95% CI) (Body weight; 10 mg): -1.47 kg
body weight adjusted mean difference vs placebo (95% CI) (Body weight; 25 mg): -1.70 kg
changes from baseline in laboratory safety parameters (overall) [6]: no significant changes from baseline
exposure (AUC and Cmax) versus dose ([7]; after a single dose and at steady state): increased proportionally with dose
Tmax ([7]; human, plasma, po): ~1.5 h
time to steady state ([7]; once daily oral dosing, trough concentrations): ≤ 7 days
time to peak plasma level after dosing ([7]; single and multiple oral doses, 2.5-25 mg): 1.5 h
recorded insulin dose adjusted mean difference vs placebo (95% CI) ([8]; 2.5 mg): −0.08 U/kg
% of adjusted mean change from baseline in recorded insulin dose (reduction from baseline) ([8]; 2.5 mg): −20.5%
recorded insulin dose adjusted mean difference vs placebo (95% CI) ([8]; 10 mg): −0.10 U/kg
% of adjusted mean change from baseline in recorded insulin dose (reduction from baseline) ([8]; 10 mg): −23.3%
recorded insulin dose adjusted mean difference vs placebo (95% CI) ([8]; 25 mg): −0.09 U/kg
% of adjusted mean change from baseline in recorded insulin dose (reduction from baseline) ([8]; 25 mg): −24.2%
IQR of glucose adjusted mean difference vs placebo (95% CI) ([9]; 2.5 mg): -23.08 mg/dL
MDAUC of glucose adjusted mean difference vs placebo (95% CI) ([9]; 2.5 mg): -558 mg·h/dL
IQR of glucose adjusted mean difference vs placebo (95% CI) ([9]; 10 mg): -13.08 mg/dL
MDAUC of glucose adjusted mean difference vs placebo (95% CI) ([9]; 10 mg): -338 mg·h/dL
IQR of glucose adjusted mean difference vs placebo (95% CI) ([9]; 25 mg): -22.09 mg/dL
MDAUC of glucose adjusted mean difference vs placebo (95% CI) ([9]; 25 mg): -514 mg·h/dL
FPG adjusted mean difference vs placebo (95% CI) ([10]; 2.5 mg): -14.27 mg/dL
HbA1c adjusted mean difference vs placebo (95% CI) ([10]; 2.5 mg): −0.20%
FPG adjusted mean difference vs placebo (95% CI) ([10]; 10 mg): -43.63 mg/dL
HbA1c adjusted mean difference vs placebo (95% CI) ([10]; 10 mg): −0.35%
FPG adjusted mean difference vs placebo (95% CI) ([10]; 25 mg): -59.57 mg/dL
HbA1c adjusted mean difference vs placebo (95% CI) ([10]; 25 mg): −0.20%
